Measurements gathered from unrelated publications.
Compare with care: the assays were run in different laboratories.
CHEK1: Serine/threonine-protein kinase Chk1 (CHEK1, Homo sapiens, UniProt O14757)
PTPN22: Tyrosine-protein phosphatase non-receptor type 22 (PTPN22, Homo sapiens, UniProt Q9Y2R2)
SLC6A3: Sodium-dependent dopamine transporter (SLC6A3, Homo sapiens, UniProt Q01959)
PANK3: Pantothenate kinase 3 (PANK3, Homo sapiens, UniProt Q9H999)
PDE10A: cAMP and cAMP-inhibited cGMP 3',5'-cyclic phosphodiesterase 10A (PDE10A, Homo sapiens, UniProt Q9Y233)
ACLY: ATP-citrate synthase (ACLY, Homo sapiens, UniProt P53396)
PRMT1: Protein arginine N-methyltransferase 1 (PRMT1, Homo sapiens, UniProt Q99873)
SLC2A1: Solute carrier family 2, facilitated glucose transporter member 1 (SLC2A1, Homo sapiens, UniProt P11166)
TNK2: Activated CDC42 kinase 1 (TNK2, Homo sapiens, UniProt Q07912)
DDR2: Discoidin domain-containing receptor 2 (DDR2, Homo sapiens, UniProt Q16832)
TLR8: Toll-like receptor 8 (TLR8, Homo sapiens, UniProt Q9NR97)
PDE1C: Dual specificity calcium/calmodulin-dependent 3',5'-cyclic nucleotide phosphodiesterase 1C (PDE1C, Homo sapiens, UniProt Q14123)

| Structure (SMILES) | target | assay | system | setting | IC50 [nM] |
| --- | --- | --- | --- | --- | --- |
| CCN(CC)C(=O)CC(c1ccc2c(c1)OCO2)c1c(O)cc(OC)cc1OC (stereo not shown) | Nuclear receptor ROR-gamma (Mus musculus, UniProt P51450) | reporter gene |  |  | > 50000 |
| COc1cc(-c2ccc3c(c2)Nc2ccc(CC(=O)NC(CO)c4ccccc4)cc2NC3=O)ccc1[N+](=O)[O-] (stereo not shown) | CHEK1 | enzyme activity, inhibitor |  |  | 26.9 |
| CCN(CC)C(=S)SSC(=S)N(CC)CC | PTPN22 | enzyme activity, inhibitor, fluorescence |  | pH 6.5 | 47000 |
| Clc1ccc(C(c2ccccc2)c2nnnn2CCCN2CCC(CCCc3ccccc3)CC2)cc1 (stereo not shown) | SLC6A3 | transporter uptake, inhibitor |  |  | 843 |
| COc1cc(-c2ccc3c(c2)Nc2ccc(NC(=O)c4cc[nH]n4)cc2NC3=O)ccc1[N+](=O)[O-] | CHEK1 | enzyme activity, inhibitor |  |  | 9.06 |
| CO[C@H]1O[C@H](COS(=O)(=O)O)[C@@H](O[C@@H]2O[C@@H](C(=O)O)[C@@H](O[C@H]3O[C@H](COS(=O)(=O)O)[C@@H](O[C@@H]4O[C@H](C(=O)O)[C@@H](O[C@H]5O[C@H](COS(=O)(=O)O)[C@@H](O)[C@H](O)[C@H]5NS(=O)(=O)O)[C@H](O)[C@H]4O)[C@H](OS(=O)(=O)O)[C@H]3NS(=O)(=O)O)[C@H](O)[C@H]2OS(=O)(=O)O)[C@H](O)[C@H]1NS(=O)(=O)O | Coagulation factor XI (F11, Homo sapiens, UniProt P03951) | enzyme activity, inhibitor, absorbance |  | pH 7.4 | > 360000 |
| CC(=O)SCCNC(=O)CCNC(=O)[C@H](O)C(C)(C)COP(=O)(O)OP(=O)(O)OC[C@H]1O[C@@H](n2cnc3c(N)ncnc32)[C@H](O)[C@@H]1OP(=O)(O)O | PANK3 | enzyme activity, inhibitor |  |  | 170 |
| COc1ccc2c(Oc3ccc4c(C(=O)Nc5ccccc5N)cccc4c3)ccnc2c1 | Ephrin type-B receptor 4 (EPHB4, Homo sapiens, UniProt P54760) | enzyme activity, inhibitor |  |  | > 500 |
| COc1ccc(CNc2c(CO)cnc3c(C4CC4)cc(C#N)cc23)cn1 | PDE10A | enzyme activity, inhibitor |  |  | > 10000 |
| O=C(O)C(=O)CC(=O)c1cccc(N(Cc2ccccc2)Cc2ccccc2)c1 | PTPN22 | enzyme activity, inhibitor, absorbance |  | pH 7 | 73000 |
| CC(C)C1=CC[C@H]2C(=C1)CC[C@@H]1[C@]2(C)CCC[C@@]1(C)C(=O)O | ACLY | enzyme activity, inhibitor |  |  | > 20000 |
| N=C(NCCCSC[C@H]1O[C@@H](n2cnc3c(NCCCc4ccccc4)ncnc32)[C@H](O)[C@@H]1O)NC1CC1 | PRMT1 | enzyme activity, inhibitor, fluorescence |  |  | 1180 |
| C/C(=N\O)c1ccc(-c2ccc(O)c(Cl)c2)c(Cl)c1O | SLC2A1 | transporter uptake, inhibitor, radiometric |  |  | 7000 |
| O=C(N[C@@H]1CC[C@@H](c2cccc(F)c2F)CN(CC(F)(F)F)C1=O)N1CCC(n2c(=O)[nH]c3ncccc32)CC1 | ATP-binding cassette sub-family C member 4 (ABCC4, Homo sapiens, UniProt O15439) | transporter uptake, inhibitor | HEK293 | cell membranes | 42400 |
| COc1cc(-c2ccc(-c3[nH]nc4c3Cc3cc(CNC5CCC(O)CC5)ccc3-4)cc2)ccc1O (stereo not shown) | CHEK1 | enzyme activity, inhibitor |  |  | 59.4 |
| CCn1ncc2c1-c1cnc(N)c(c1)O[C@H](C)c1cc(F)ccc1-c1nn(C)nc1C2 | TNK2 | enzyme activity, inhibitor, radiometric |  |  | 77 |
| CC(C)N(C(=S)SSC(=S)N(C(C)C)C(C)C)C(C)C | PTPN22 | enzyme activity, inhibitor, fluorescence |  | pH 6.5 | 7000 |
| COC(=O)Cc1ccc2c(c1)NC(=O)c1ccc(-c3cccc4ccccc34)cc1N2 | CHEK1 | enzyme activity, inhibitor |  |  | > 10000 |
| CN(CCOc1ccc(CC2SC(=O)NC2=O)cc1)c1ccccn1 (stereo not shown) | PANK3 | enzyme activity, inhibitor, ATP luminescence |  |  | 1700 |
| COc1cc(N2CCN(C)CC2)ccc1Nc1ncc2c(n1)N(C)c1ccccc1C(=O)N2CC(F)(F)F | TNK2 | cell-free assay, TR-FRET |  |  | 5000 |
| Clc1ccc(C(c2ccc(Cl)cc2)c2nnnn2CCCCN2CCC(Cc3ccccc3)CC2)cc1 | SLC6A3 | transporter uptake, inhibitor |  |  | 172 |
| OC[C@H]1O[C@@H](n2cnc3c(NCCCc4ccccc4)ncnc32)[C@H](O)[C@@H]1O | PRMT1 | enzyme activity, inhibitor, fluorescence |  |  | > 100000 |
| Fc1ccc(C(c2ccc(F)cc2)c2nnnn2CCCCN2CCC(c3ccccc3)CC2)cc1 | SLC6A3 | transporter uptake, inhibitor |  |  | 55.7 |

| Structure (SMILES) | target | assay | system | setting | IC50 [nM] |
| --- | --- | --- | --- | --- | --- |
| C=C1CC[C@@H]([C@H](C)CC(=O)/C=C(\C)C(=O)O)[C@@]12CCC1=C2CC[C@H]2C(C)(C)C(=O)CC[C@]12C | ACLY | enzyme activity, inhibitor |  |  | > 20000 |
| C#CCNC(=N)NCCCSC[C@H]1O[C@@H](n2cnc3c(NCCCc4ccccc4)ncnc32)[C@H](O)[C@@H]1O | PRMT1 | enzyme activity, inhibitor, fluorescence |  |  | 2090 |
| OC1CCC(NCc2ccc3c(c2)Cc2c-3n[nH]c2-c2ccc[nH]2)CC1 (stereo not shown) | CHEK1 | enzyme activity, inhibitor |  |  | 1660 |
| C/C(=N\O)c1ccc(-c2ccc(O)c(C)c2)c(Cl)c1O | SLC2A1 | transporter uptake, inhibitor, radiometric |  |  | 11100 |
| CNC(=O)c1cc2c(Oc3ccc(NC(=O)C4(C(=O)Nc5ccc(F)cc5)CC4)cc3)ccnc2cc1OC | DDR2 | enzyme activity, inhibitor, radiometric |  |  | 41 |
| O=C(O)C1=CCCN(CCON=C(c2ccccc2)c2ccccc2)C1 | Sodium- and chloride-dependent GABA transporter 1 (Slc6a1, Rattus norvegicus, UniProt P23978) | ligand displacement, radioligand |  |  | 390 |
| Clc1ccc(C(c2ccccc2)c2nnnn2CCCCN2CCN(CCCc3ccccc3)CC2)cc1 (stereo not shown) | SLC6A3 | transporter uptake, inhibitor |  |  | 415 |
| COc1cc(-c2ccc3c(c2)Nc2ccc(N)cc2NC3=O)ccc1[N+](=O)[O-] | CHEK1 | enzyme activity, inhibitor |  |  | 16.6 |
| Cc1cc(Nc2cc(CN3CCOCC3)c3nc(C)c(Cc4ccc(Cl)cc4F)n3n2)n[nH]1 | Fibroblast growth factor receptor 2 (FGFR2, Homo sapiens, UniProt P21802) | enzyme activity, inhibitor, TR-FRET |  |  | 32 |
| Cc1ccc(NC(=O)c2ccc(C)c(C(F)(F)F)c2)cc1C#Cc1nn(C2CCC(O)CC2)c2ncnc(N)c12 (stereo not shown) | DDR2 | enzyme activity, inhibitor, radiometric |  |  | 65 |
| CCN(CC)C(=O)c1cnn2c(-c3cccc(C(F)(F)F)c3)ccnc12 | TLR8 | reporter gene |  |  | > 20000 |
| c1ccc(CCC2CCN(CCCn3nnnc3C(c3ccccc3)c3ccccc3)CC2)cc1 | SLC6A3 | transporter uptake, inhibitor |  |  | 726 |
| Cc1cc(-c2ccnc3cc(Cl)ccc23)ccc1O | TLR8 | reporter gene, antagonist |  |  | 1 |
| Clc1ccc(C(c2ccccc2)c2nnnn2CCCCN2CCC(CCc3ccccc3)CC2)cc1 (stereo not shown) | SLC6A3 | transporter uptake, inhibitor |  |  | 443 |
| COc1ccc2c(c1)C(CC(=O)Nc1cccnc1)=C(C)/C2=C/c1cc(OC)c(OC)c(OC)c1 | PDE10A | enzyme activity, inhibitor, FP |  |  | 300 |
| COc1cc(-c2ccc3c(c2)Nc2ccc(CC(=O)N4CCCC(O)C4)cc2NC3=O)ccc1Cl (stereo not shown) | CHEK1 | enzyme activity, inhibitor |  |  | 14.8 |
| CSc1ccc(/C=C2/C(C)=C(CC(=O)O)c3cc(F)ccc32)cc1 | PDE1C | enzyme activity, inhibitor |  |  | > 100000 |
| O=C(O)c1cnn2c(-c3cccc(C(F)(F)F)c3)ccnc12 | TLR8 | reporter gene |  |  | > 20000 |
| COc1cc2c(cc1OCc1ccncc1)Nc1cc(-c3ccc([N+](=O)[O-])c(OC)c3)ccc1C(=O)N2 | CHEK1 | enzyme activity, inhibitor |  |  | 5.17 |
| Clc1ccc(C(c2ccccc2)c2nnnn2CCCCN2CCC(CCCc3ccccc3)CC2)cc1 (stereo not shown) | SLC6A3 | transporter uptake, inhibitor |  |  | 331 |
| CCCC[C@H](NC(=O)C1CN(C)C1)c1ncc(-c2cc3ccccc3nc2OC)[nH]1 | Histone deacetylase 5 (HDAC5, Homo sapiens, UniProt Q9UQL6) | enzyme activity, inhibitor |  |  | > 30000 |
| Clc1ccc(C(c2ccccc2)c2nnnn2CCCCN2CCN(CC=Cc3ccccc3)CC2)cc1 (stereo not shown) | SLC6A3 | transporter uptake, inhibitor |  |  | 412 |
| CN1C(=O)c2c(nn(Cc3ccc(-c4cccc(F)n4)cc3)c2Nc2ccccc2)N2C1=N[C@@H]1CCC[C@@H]12 | PDE1C | enzyme activity, inhibitor, radiometric |  |  | 0.053 |
